Measurements: ChEMBL document CHEMBL1156577, “Moromycins A and B, isolation and structure elucidation of C-glycosylangucycline-type antibiotics from Streptomyces sp. KY002” (2008)
≈ marks a conversion by molar mass, not a printed value.

Legend:
L1210 = assay: Cytotoxicity against cultured mouse L1210 cells
NCI-H460 = assay: Cytotoxicity against human H460 cells after 48 hrs by SRB assay; format: functional; settings: NCI-H460, 48 h; for CC50: read-out: LC50 (the source's name)
In short: (§1)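 In vitro: human lung H-460 and human breast MCF-7 cell lines exposed to drugs for 48 h. Growth read by sulforhodamine B (SRB) staining.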

MCF7 = assay: Cytotoxicity against human MCF7 cells after 48 hrs by SRB assay; format: functional; settings: MCF7, 48 h; for CC50: read-out: LC50 (the source's name)
In short: as §1

| SMILES | ID50 (L1210) | GI50 (NCI-H460) | TGI (NCI-H460) | CC50 (NCI-H460) | GI50 (MCF7) | TGI (MCF7) | CC50 (MCF7) |
| --- | --- | --- | --- | --- | --- | --- | --- |
| CC[C@@]1(O)C[C@H](O[C@H]2C[C@H](N(C)C)[C@H](O[C@H]3C[C@@H]4O[C@H]5CC(=O)[C@@H](C)O[C@H]5O[C@@H]4[C@H](C)O3)[C@H](C)O2)c2c(cc3c(c2O)C(=O)c2c(O)cccc2C3=O)[C@H]1C(=O)OC [ACLACINOMYCIN B] | 0.24 µg/mL (≈ 0.296 µM) |  |  |  |  |  |  |
| CC[C@@]1(O)C[C@H](O[C@H]2C[C@H](N(C)C)[C@H](O[C@H]3C[C@H](O)[C@H](O[C@H]4CCC(=O)[C@H](C)O4)[C@H](C)O3)[C@H](C)O2)c2c(cc3c(c2O)C(=O)c2c(O)cccc2C3=O)[C@H]1C(=O)OC [ACLARUBICIN] | 0.12 µg/mL (≈ 0.148 µM) |  |  |  |  |  |  |
| C[C@@H]1O[C@@H](O[C@H]2CC[C@H](O[C@@]3(C)CC(=O)c4c(ccc5c4C(=O)c4ccc([C@H]6C[C@H]7O[C@H]8CC(=O)[C@H](C)O[C@H]8O[C@@H]7[C@@H](C)O6)c(O)c4C5=O)C3)O[C@H]2C)C=CC1=O [MOROMYCIN A] |  | 18.7 µM | 51.2 µM | 69.1 µM | 25.1 µM | 38.9 µM | 55 µM |
| C[C@@H]1O[C@H]2O[C@@H]3[C@@H](C)O[C@@H](c4ccc5c(c4O)C(=O)c4ccc6c(c4C5=O)C(=O)C[C@](C)(O)C6)C[C@H]3O[C@H]2CC1=O [MOROMYCIN B] |  | 4.1 µM | 14.1 µM | 52.3 µM | 5.6 µM | 9.2 µM | 16.3 µM |
| C[C@@H]1O[C@@H](O[C@H]2CC[C@H](O[C@@]3(C)CC(=O)[C@]4(O)C5=C(C=C[C@]4(O)C3)C(=O)c3c(ccc([C@H]4C[C@H]6O[C@H]7CC(=O)[C@H](C)O[C@H]7O[C@@H]6[C@@H](C)O4)c3O)C5=O)O[C@H]2C)C=CC1=O [SAQUAYAMYCIN B] |  | 12.2 µM | 26.5 µM | 34.3 µM | 15.2 µM | 21.3 µM | 28.1 µM |
